# Measurements from different studies.
# Protocols differ between the studies behind these lines.
# RXFP3: Relaxin-3 receptor 1 (RXFP3, Homo sapiens, UniProt Q9NSD7)
# AVPR2: Vasopressin V2 receptor (AVPR2, Homo sapiens, UniProt P30518)
Structure (SMILES),target,read-out,mode,technique,pH,setting,IC50 [nM]
O=C(Nc1ccc(-c2nc(-c3ccc(Cl)cc3)no2)cc1)C1CC(=O)N(Cc2cccnc2)C1 (centres unmarked),RXFP3,cAMP,antagonist,TR-FRET,,,1490
CCC(C)n1ncn(-c2ccc(N3CCN(c4ccc(OCC5COC(Cn6cncn6)(c6ccc(Cl)cc6Cl)O5)cc4)CC3)cc2)c1=O (centres unmarked),AVPR2,calcium signal,antagonist,,,,31100
CCCS(=O)(=O)Nc1ccc(F)c(C(=O)c2c[nH]c3ncc(-c4ccc(CNC(=O)COCC(=O)NCc5ccc(-c6cnc7[nH]cc(C(=O)c8c(F)ccc(NS(=O)(=O)CCC)c8F)c7c6)cc5)cc4)cc23)c1F,"Serine/threonine-protein kinase B-raf (BRAF, Homo sapiens, UniProt P15056, Q461A/V600E)",enzyme activity,inhibitor,ELISA,,,~464
C=CC(=O)Nc1cc(Nc2nccc(-c3cn(C4CC4)c4ccccc34)n2)c(OC)cc1N(C)CCN(C)C,"Epidermal growth factor receptor (EGFR, Homo sapiens, UniProt P00533, G719C)",enzyme activity,inhibitor,TR-FRET,,,17.2
C=CC(=O)Nc1cc(Nc2nccc(Nc3cc(Cl)c(F)cc3C(C)(C)O)n2)c(OC)cc1N1CC[C@@H](N(C)C)C1,"Proto-oncogene tyrosine-protein kinase ROS (ROS1, Homo sapiens, UniProt P08922)",enzyme activity,inhibitor,,,with preincubation,937
Cc1ccccc1-c1noc(-c2ccc(NC(=O)C3CC(=O)N(Cc4cccnc4)C3)cc2)n1 (centres unmarked),RXFP3,cAMP,antagonist,TR-FRET,,,> 10000
Cc1cccc(C(=O)n2ncc(=O)c3ccccc32)c1,"Neutrophil elastase (ELANE, Homo sapiens, UniProt P08246)",enzyme activity,inhibitor,fluorescence,,,56
NS(=O)(=O)c1cc2c(cc1C(F)(F)F)NC(Cc1ccccc1)NS2(=O)=O (centres unmarked),"Delta-aminolevulinic acid dehydratase (Homo sapiens, UniProt P13716, C162A/K59N)",enzyme activity,inhibitor,absorbance,pH 8,with preincubation,130000
NCCCC[C@H](NC(=O)[C@@H]1CCCN1C(=O)[C@@H]1CSSC[C@H](NC(=O)CNC(=O)CNC(=O)CN)C(=O)N[C@@H](Cc2ccc(O)cc2)C(=O)N[C@@H](Cc2ccccc2)C(=O)N[C@@H](CCC(N)=O)C(=O)N[C@@H](CC(N)=O)C(=O)N1)C(=O)NCC(N)=O,AVPR2,ligand displacement,,radioligand,,cell membranes,9600
CN1CCN(c2ccc(Nc3ncc4cc(C#N)c(=O)n(C5CCCC5)c4n3)cc2)CC1,"Mitogen-activated protein kinase 8 (MAPK8, Homo sapiens, UniProt P45983)",enzyme activity,inhibitor,,,,> 10000
CC(=O)N[C@H]1CSSC[C@@H](C(=O)N[C@@H](Cc2c[nH]c3ccccc23)C(N)=O)NC(=O)[C@H](Cc2ccccc2)NC(=O)[C@H](CCCNC(=N)N)NC1=O,"Melanocortin receptor 3 (MC3R, Homo sapiens, UniProt P41968)",ligand displacement,,radioligand,,,1200
